Reference: publication PMC3435882 (Molecular imaging and biology : MIB : the official …, 2009)
Bridge positions count the residues as written; N and C are the ends. Square brackets hold non-standard residues; d marks the D form. Peptide text beside a SMILES is read from it. Cy5.5 = cyanine dye Cy5.5, conjugated as the NHS ester; βAla = NCCC(=O)O

Columns and labels:
PC-3 tumors = assay type: in vivo, mice; details: for tumor uptake in intratibial PC-3 tumors: 48 hr after intravenous injection, 15 nmol/mouse
U87 cells [1] = experiment: Confocal microscopy of U87 cells; assay type: cell-based, human; details: 5 min
Procedure, shortened: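 U87 cells (1 × 10⁵) on cover slips in 24-well plates were exposed to 10 μM Cy5.5-labelled test compound or free Cy5.5. They were held 5 min at 4°C or 37°C in the dark, then washed twice with PBS. Nuclei were stained with 1 μM Sytox Green. After two more PBS washes, slides were mounted for confocal imaging at emission 693 nm (Cy5.5) and 488 nm (Sytox Green).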

U87 cells [2] = experiment: Fluorescence microscopy, probe uptake in U87 cells; assay type: cell-based, human; details: for uptake/binding in U87 cells: 10 μM, 37°C, 5 min
Procedure, shortened: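 U87 cells grown in DMEM/F-12 with 10% FBS were seeded on cover slips overnight. For blocking, cells were pretreated with doxycycline (5, 25, 100 μM) or unlabelled peptide, then given 10 μM Cy5.5-labelled test compound; uptake samples received the probe alone (10 μM, 37°C, 5 min). After two PBS washes, cells were fixed and stained with 1 μM Sytox Green in 95% ethanol (15 min). Fluorescence microscopy was at ×60.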

MMP-2 [3] = target: T1, MMP-2 (Homo sapiens, UniProt P08253); experiment: In vitro MMP-2 inhibition assay; assay type: biochemical; details: MMP-2 Inhibition IC50, APMA-activated MMP-2, 1 hr preincubation at 37°C
T1 sequence (P08253 110-660): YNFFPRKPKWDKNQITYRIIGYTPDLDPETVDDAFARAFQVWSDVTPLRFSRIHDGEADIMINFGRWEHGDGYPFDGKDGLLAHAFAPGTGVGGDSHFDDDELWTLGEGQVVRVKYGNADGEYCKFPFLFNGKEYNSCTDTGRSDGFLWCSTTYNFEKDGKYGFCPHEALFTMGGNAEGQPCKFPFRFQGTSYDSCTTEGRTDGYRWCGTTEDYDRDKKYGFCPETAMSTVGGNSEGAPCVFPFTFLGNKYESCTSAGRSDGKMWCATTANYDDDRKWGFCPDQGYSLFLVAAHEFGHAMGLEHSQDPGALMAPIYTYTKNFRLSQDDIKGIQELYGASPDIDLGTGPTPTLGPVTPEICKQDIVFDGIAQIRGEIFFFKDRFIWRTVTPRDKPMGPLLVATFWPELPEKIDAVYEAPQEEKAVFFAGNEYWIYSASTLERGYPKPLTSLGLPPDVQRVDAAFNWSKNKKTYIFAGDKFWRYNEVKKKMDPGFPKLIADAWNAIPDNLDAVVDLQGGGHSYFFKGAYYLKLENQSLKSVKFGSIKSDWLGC
Procedure, shortened: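 Commercial MMP-2 was activated with APMA. Test compound was preincubated with activated enzyme (40 ng/200 μl) for 1 hr at 37°C, then biotinylated gelatinase substrate was added for 1 hr. The mixture was moved to a biotin-binding plate (30 min, 37°C) and washed. Streptavidin-enzyme conjugate and chromogenic substrate followed, and OD at 450 nm gave relative gelatinase activity.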

[4] = system: gelatinase activity in U87 cell lysates; experiment: Gelatin zymography; assay type: biochemical, human; details: U87 cell lysate, doxycycline 100 μM in incubation buffer
Procedure, shortened: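 U87 cells were lysed in 1% Triton X-100, 50 mM Tris-HCl pH 7.6, 200 mM NaCl, 10 mM CaCl₂, then spun 10 min at 9700 × g. Supernatant was diluted 1:4 in SDS sample buffer, loaded at equal protein and run on 10% gels containing 1 mg/ml gelatin. Gels were washed 4 hr in Triton/CaCl₂ buffer and developed overnight at 37°C (pH 7.6), with doxycycline added, then Coomassie-stained.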

[5] = Stability study in serum-containing culture medium; assay type: in vitro ADME; details: DMEM/F-12 with 10% fetal bovine serum, 25°C, over 3 hr, HPLC
Procedure, shortened: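 Peptides were incubated at 25°C in DMEM/F-12 containing 10% FBS. Aliquots taken at intervals were analysed by reverse-phase C-18 HPLC using an acetonitrile/water gradient with 0.1% TFA and UV detection at 230 nm. Intact-peptide peak area was expressed as a percentage of the 0-min area.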

MMP-2 [6] = target: T1, MMP-2; experiment: In vitro β-casein degradation assay; assay type: biochemical; details: 0, 10, 50, 200 μM; SDS-PAGE
A549 cells = experiment: Fluorescence microscopy, probe uptake in A549 cells; assay type: cell-based, human; details: 10 μM, 37°C, 5 min
Procedure, shortened: (§1)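 Cells were kept in DMEM/F-12 with 10% FBS at 37°C, 5% CO₂, seeded on cover slips and incubated overnight. Cy5.5-labelled test compound (10 μM) was added for 5 min at 37°C. Cells were washed twice with PBS, then fixed and nuclear-stained with 1 μM Sytox Green in 95% ethanol for 15 min. Fluorescence microscopy was at ×60.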

PC-3 cells = experiment: Fluorescence microscopy, probe uptake in PC-3 cells; assay type: cell-based, human; details: 10 μM, 37°C, 5 min
Procedure, shortened: as §1

U87 brain tumors = experiment: In vivo and ex vivo NIRF imaging of intracranial U87 tumors; parameters: species or system mice; details: 24 hr after intravenous administration, 15 nmol/mouse

Compound: Cy5.5-c(KHGLTWFAD)NH2 ({Cy5.5}-KHGLTWFAD-NH2; also: cyclic, ring type and sites not given here) [Cy5.5-C7]
- tumor uptake in intratibial PC-3 tumors (PC-3 tumors): not taken up by the tumors

Compound: Cy5.5 [reference compound]
- cell uptake and distribution at 37°C (U87 cells [1]): minimal uptake
- uptake/binding in U87 cells (U87 cells [2]): did not bind to the cells

Compound: CC(C)C[C@@H]1NC(=O)[C@H]([C@@H](C)O)NC(=O)[C@H](Cc2ccccc2)NC(=O)CNC(=O)[C@H](Cc2c[nH]c3ccccc23)NC(=O)[C@H](Cc2c[nH]cn2)NC(=O)[C@H]([C@@H](C)O)NC(=O)[C@H]([C@@H](C)O)NC(=O)[C@H](C)NC(=O)CCNC1=O [C3, c(ATTHWGFTL-β-Ala)] (cyclo(ATTHWGFTL[βAla]))
- IC50 (MMP-2 [3]): 83.9 µM

Compound: C[C@H]1c2cccc(O)c2C(=O)C2=C(O)[C@]3(O)C(=O)C(C(N)=O)=C(O)[C@@H](N(C)C)[C@@H]3[C@@H](O)[C@@H]21 [doxycycline, reference compound]
- blocking of Cy5.5-C6 binding to U87 cells (U87 cells [2]; doxycycline 25 and 100 μM followed by Cy5.5-C6 10 μM): partially blocked
- blocking of in vivo uptake of Cy5.5-C6 in PC-3 tumors (PC-3 tumors; co-injection with doxycycline (data not shown)): could not be blocked
- blocking of gelatinase activity in zymography [4]: could be blocked

Compound: CC(C)C[C@@H]1NC(=O)[C@H]([C@@H](C)O)NC(=O)[C@H](Cc2ccccc2)NC(=O)CNC(=O)[C@H](Cc2c[nH]c3ccccc23)NC(=O)[C@H](Cc2c[nH]cn2)NC(=O)[C@H]([C@@H](C)O)NC(=O)[C@H]([C@@H](C)O)NC(=O)[C@@H](N)CSSC[C@@H](C(N)=O)NC1=O [C1, c(CTTHWGFTLC)NH2, reference compound] (H-CTTHWGFTLC-NH2; disulfide 1-10)
- IC50 (MMP-2 [3]): 30.3 µM
- stability of intact peptide [5]: completely degraded

Compound: Cy5.5-c(KAHWGFTLD)NH2 ({Cy5.5}-KAHWGFTLD-NH2; lactam 1-9) [Cy5.5-C6]
- cell uptake at 4°C (U87 cells [1]; 4°C): substantially reduced
- cell uptake and distribution at 37°C (U87 cells [1]): distributed to cell cytosol and nuclei
- inhibition of β-casein degradation by MMP-2 (MMP-2 [6]): inhibited the degradation of β-casein in a dose-dependent manner
- binding to A549 cells (minimal MMP-2 activity) (A549 cells): did not bind
- uptake/binding in U87 cells (U87 cells [2]): rapidly taken up
- uptake in PC-3 cells (PC-3 cells): taken up
- localization to orthotopic U87 gliomas (U87 brain tumors): readily visible
- tumor uptake in intratibial PC-3 tumors (PC-3 tumors): clearly visualized

Compound: Cy5.5-c(CTTHWGFTLC)NH2 ({Cy5.5}-CTTHWGFTLC-NH2; disulfide 1-10) [Cy5.5-C1]
- inhibition of β-casein degradation by MMP-2 (MMP-2 [6]): inhibited the degradation of β-casein in a dose-dependent manner
- uptake/binding in U87 cells (U87 cells [2]): to a less degree
- tumor uptake in intratibial PC-3 tumors (PC-3 tumors): tumor targeting could not be detected
